An excerpt weighted towards active compounds, which were near 3% of everything screened.
CHRM4 PAM – CHRM4 positive allosteric modulation | P08173 | CHO-K1 hM4/Gqi5, Fluo-8 calcium fluorescence, ACh EC20; 0% = ACh EC20, 100% = maximal ACh | activation, % at 3 µM | actives 0.4% (n = 360,000) | AID 624126;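 active = activation above its plate's cutoff, the mean activation of sample wells plus 3 SD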
CHRM4 agonist – CHRM4 agonism in calcium assay; activation, % at 3 µM; AID 624127; actives 0.14% (n = 360,000); CHO-K1 hM4/Gqi5, Fluo-8 calcium fluorescence; vehicle 0%, full acetylcholine response 100%;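 active = activation above the run mean over all test wells plus 3 SD, cut at about 32% in these data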;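 also: peak over basal fluorescence ratio per well then scaled between controls; 0% = DMSO wells and 100% = acetylcholine at EC100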
CHRM4 antagonist – blocks acetylcholine activation of human M4 receptor; AID 624125; CHO-hM4 cells, ACh EC80, Fluo-8 calcium fluorescence; actives 0.73% (n = 360,000); P08173; inhibition, % at 3 µM;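 active = inhibition above its plate's cutoff, the mean inhibition of sample wells plus 3 SD, cut at about 27% in these data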;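 also: 0% = acetylcholine EC80 with DMSO and 100% = DMSO without agonist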
TAAR1 ag – human TAAR1 agonism; Q96RJ0; CHO RD-HGA16 TAAR1, Fluo-8 calcium fluorescence; vehicle wells 0%, saturating PEA agonist 100%; activation, % at 3 µM; actives 0.99% (n = 360,000);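 active = activation above the mean activation of all test compounds in the run plus 3 SD, cut at about 38% in these data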
Target sequence (Q96RJ0 whole entry, looked up): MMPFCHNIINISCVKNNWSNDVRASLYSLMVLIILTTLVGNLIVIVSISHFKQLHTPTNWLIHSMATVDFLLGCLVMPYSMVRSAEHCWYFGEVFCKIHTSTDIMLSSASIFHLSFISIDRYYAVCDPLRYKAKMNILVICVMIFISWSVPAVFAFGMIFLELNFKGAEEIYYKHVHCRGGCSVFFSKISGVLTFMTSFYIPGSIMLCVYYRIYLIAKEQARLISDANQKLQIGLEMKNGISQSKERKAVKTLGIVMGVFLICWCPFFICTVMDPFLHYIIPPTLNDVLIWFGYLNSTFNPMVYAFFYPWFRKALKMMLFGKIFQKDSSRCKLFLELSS
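Assay system – CHO-derived RD-HGA16 cells with stable Gα16 and human TAAR1 · Compound dosing – one-point dosing at 3 µM (nominal) · Incubation – 17-24 h seeding, 75 min 37 °C dye, 30 min RT · Measured by – kinetic Fluo-8 calcium fluorescence · Control set – DMSO vehicle as 0%, PEA at EC100 as 100% · Repeats – single well for each compound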
TAAR1 antag – antagonists of human TAAR1. Q96RJ0. CHO RD-HGA16 TAAR1, Fluo-8 calcium fluorescence, antagonist. inhibition, % at 3 µM. actives 1.5% (n = 360,000). AID 624466;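 active = inhibition above a per-plate cutoff, the mean inhibition of test compounds on that plate plus 3 SD, cut at about 49% in these data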;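 also: 0% = DMSO plus EC80 beta-PEA response and 100% = DMSO alone without agonist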
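Assay system: CHO-derived RD-HGA16 cells stably expressing human TAAR1 plus Gα16. Timing: 140 s kinetic read after compound, 140 s after agonist. Technique: kinetic Fluo-8 calcium fluorescence measurement. Measure: % inhibition of agonist calcium response.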
Active calls of the source: *.

For CC(C)(C)OC(=O)N1CC=C2C(C#N)=C(N)C(C#N)(C#N)[C@H](c3cccnc3)[C@H]2C1 the results were CHRM4 PAM 6, CHRM4 agonist 3, CHRM4 antagonist 6, TAAR1 ag 16 and TAAR1 antag -5.
`COc1cc(CNC2CCCC2)cc(Cl)c1OCc1ccccc1F` gave CHRM4 PAM -15, CHRM4 agonist 28, CHRM4 antagonist 9, TAAR1 ag 39* and TAAR1 antag 27.
Screening NS(=O)(=O)c1ccc(CCNC(=O)CCCCCn2c(=S)[nH]c3ccc(Br)cc3c2=O)cc1 returned CHRM4 PAM -14, CHRM4 agonist 17, CHRM4 antagonist 21, TAAR1 ag 25 and TAAR1 antag 60*.
`CCCCNCCCOc1cccc(Cl)c1Cl` gave CHRM4 PAM -3, CHRM4 agonist 12, CHRM4 antagonist 0, TAAR1 ag 38* and TAAR1 antag -13.
`C[C@H](O)[C@@H]1C(=O)N2CCc3c([nH]c4c(-c5ccccc5)cccc34)[C@@H]2C[C@@H]1N(C)C(=S)Nc1ccc(C#N)cc1` gave TAAR1 ag 4 and TAAR1 antag 6.
Screening Cc1cccc2sc(=S)[nH]c12 returned CHRM4 PAM 14, CHRM4 agonist 1, CHRM4 antagonist -5, TAAR1 ag 3 and TAAR1 antag -27.
COc1cccc(N2CCN(c3ccc([N+](=O)[O-])cn3)CC2)c1 was read as CHRM4 PAM 17*, CHRM4 agonist 1, CHRM4 antagonist -1, TAAR1 ag 9 and TAAR1 antag -2.
Screening CCCC(=O)N1CCN(c2ccc(NC(=O)c3cc4ccccc4o3)cc2Cl)CC1 returned CHRM4 PAM -21, CHRM4 agonist 19, CHRM4 antagonist 38*, TAAR1 ag 18 and TAAR1 antag 84*.
Cc1ccc(NNC(=O)c2cc(C(C)(C)C)nn2Cc2ccccc2)cc1 was read as CHRM4 PAM -26, CHRM4 agonist -2, CHRM4 antagonist -17, TAAR1 ag -3 and TAAR1 antag -22.
`O=C(C[n+]1ccc(Cc2ccccc2)cc1)Nc1ccc([N+](=O)[O-])cc1Cl` gave CHRM4 PAM -20, CHRM4 agonist 1, CHRM4 antagonist 27*, TAAR1 ag 5 and TAAR1 antag -1.
Screening CCC(CC)c1nnc(NC(=O)CCc2ccc(OC)cc2)s1 returned CHRM4 PAM 2, CHRM4 agonist 1, CHRM4 antagonist -13, TAAR1 ag 7 and TAAR1 antag 1.
Screening Cc1ccc2nc3n(c(=O)c2c1)-c1ncccc1C(=O)NC3Cc1ccc(O)cc1 (configuration not stated) returned CHRM4 PAM 5, CHRM4 agonist 2, CHRM4 antagonist -5, TAAR1 ag 4 and TAAR1 antag -9.
COC(=O)[C@]12C[C@H](CC(=O)N3CCOCC3)C(=O)N(CCc3ccc(OC)c(OC)c3)C1=C[C@H](C(C)(C)C)O[C@@H]2C was read as TAAR1 ag 0 and TAAR1 antag -12.
Screening O=C(COC(=O)C1(c2ccccc2F)CCCC1)NC1CCS(=O)(=O)C1 (configuration not stated) returned CHRM4 PAM 24*, CHRM4 agonist 1, CHRM4 antagonist -16, TAAR1 ag -3 and TAAR1 antag 1.
Screening COc1ccc(O)c(C(=O)c2cc(C(=O)NCCc3ccccc3)c(=O)n(CCc3ccccc3)c2)c1 returned CHRM4 PAM -6, CHRM4 agonist 2, CHRM4 antagonist 1, TAAR1 ag 2 and TAAR1 antag 51*.
For Cc1cc(Cl)ccc1NC(=O)CN1CCC(C(O)(c2ccccc2)c2ccccc2)CC1 the results were CHRM4 PAM -5, CHRM4 agonist 1, CHRM4 antagonist 0, TAAR1 ag 56* and TAAR1 antag 15.
O=C1Nc2ccccc2C1Cc1ccccc1 (configuration not stated) was read as CHRM4 PAM 6, CHRM4 agonist 2, CHRM4 antagonist -6, TAAR1 ag 0 and TAAR1 antag -6.
For O=C(Nc1ccccc1)c1ccc(-c2ccccc2Cl)o1 the results were CHRM4 PAM 0, CHRM4 agonist 1, CHRM4 antagonist -4, TAAR1 ag 7 and TAAR1 antag 1.
For COC(=O)[C@]12C[C@H](CC(=O)N3CCCC3)C(=O)N(Cc3ccc4c(c3)OCO4)C1=C[C@H](COCc1ccccc1)O[C@@H]2C the results were TAAR1 ag -1 and TAAR1 antag -18.
Screening O=C(NCc1ccccc1)c1cc(C2COCCN2S(=O)(=O)c2cccs2)on1 (configuration not stated) returned CHRM4 PAM 7, CHRM4 agonist 2, CHRM4 antagonist -15, TAAR1 ag 6 and TAAR1 antag -24.
Screening O=C(/C=C\c1ccco1)Nc1nc(-c2ccccc2)cs1 returned CHRM4 PAM 5, CHRM4 agonist 0, CHRM4 antagonist -7, TAAR1 ag 1 and TAAR1 antag -42.
For CN(C)CCCN1c2ccccc2Sc2ccc(C(F)(F)F)cc21 the results were CHRM4 PAM -17, CHRM4 agonist 11, CHRM4 antagonist 83*, TAAR1 ag 21 and TAAR1 antag 16.
`O=C(NCc1cccc(Cl)c1)c1cccc2c(-c3cccnc3)coc12` gave CHRM4 PAM -12, CHRM4 agonist 12, CHRM4 antagonist 7, TAAR1 ag 6 and TAAR1 antag 55*.
For O=C(NNc1ccc([N+](=O)[O-])cn1)Nc1ccc(N=Nc2ccccc2)cc1 the results were CHRM4 PAM 7, CHRM4 agonist 2, CHRM4 antagonist -7, TAAR1 ag 45* and TAAR1 antag 16.
`CCCn1ncc(CN2CCCC(C(=O)c3cccc(OC(C)C)c3)C2)c1C` (configuration not stated) gave CHRM4 PAM -51, CHRM4 agonist 1, CHRM4 antagonist 66*, TAAR1 ag 0 and TAAR1 antag -18.
Screening C[N+](C)(C)CCOC(=O)C1(c2ccccc2)CCCC1 returned CHRM4 PAM -14, CHRM4 agonist 1, CHRM4 antagonist 97*, TAAR1 ag 11 and TAAR1 antag -17.
Brc1ccc(CN2CCN(Cc3c[nH]c4ccccc34)CC2)cc1 was read as CHRM4 PAM -11, CHRM4 agonist 8, CHRM4 antagonist 9, TAAR1 ag 38* and TAAR1 antag 10.
Screening Cc1nc(-c2cc(-c3nc(-c4ccc(C(C)(C)C)cc4)no3)no2)cs1 returned CHRM4 PAM -21, CHRM4 agonist 7, CHRM4 antagonist 28*, TAAR1 ag 1 and TAAR1 antag -65.
O=C(/C=C/c1ccccc1)Nc1nc(-c2ccncc2)cs1 was read as CHRM4 PAM 9, CHRM4 agonist 10, CHRM4 antagonist 5, TAAR1 ag 3 and TAAR1 antag 50*.
Screening CC1C=CCC2C(=O)N(c3cccc(C(=O)Nc4ccc(Br)cc4)c3)C(=O)C12 (configuration not stated) returned CHRM4 PAM -6, CHRM4 agonist 15, CHRM4 antagonist -4, TAAR1 ag 4 and TAAR1 antag 50*.
For COC(=O)c1cc2c(c3c4cc(OC)ccc4n(S(=O)(=O)c4ccc(C)cc4)c13)C(=O)N(C)C2 the results were TAAR1 ag 0 and TAAR1 antag -19.

Assay outcomes as filed in PubChem.
